Test results as given in ChEMBL document CHEMBL1138388, “Chemically programmed antibodies: endothelin receptor targeting CovX-Bodies” (Bioorg Med Chem Lett, 2007).
The source made the active and inactive calls. The rule behind the calls is not given here.

Experiments:
Homo sapiens = species on record: Homo sapiens; experiment: Selectivity for human ETA receptor over human ETB receptor
Endothelin-1 receptor = molecular target: T1, Endothelin-1 receptor (Homo sapiens, UniProt P25101); experiment: Displacement of [125I]ET1 from human ETA receptor expressed in CHO cells; type: cell-based
T1 sequence (P25101 whole entry): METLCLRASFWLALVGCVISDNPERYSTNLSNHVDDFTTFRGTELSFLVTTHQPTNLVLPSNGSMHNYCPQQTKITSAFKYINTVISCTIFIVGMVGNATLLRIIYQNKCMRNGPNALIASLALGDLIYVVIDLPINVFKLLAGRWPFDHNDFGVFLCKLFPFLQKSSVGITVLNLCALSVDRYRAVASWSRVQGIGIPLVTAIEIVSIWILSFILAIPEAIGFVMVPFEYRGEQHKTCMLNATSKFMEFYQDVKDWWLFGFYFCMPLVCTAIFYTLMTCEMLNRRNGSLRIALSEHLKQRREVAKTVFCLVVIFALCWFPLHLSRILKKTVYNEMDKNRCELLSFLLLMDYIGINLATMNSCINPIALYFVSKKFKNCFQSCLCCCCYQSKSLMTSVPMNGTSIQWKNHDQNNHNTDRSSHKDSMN
Method in brief: (§1)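 Competitive binding against 125I-labeled ET-1 on CHO cells stably expressing human ETA or ETB receptor. Six concentrations, 1 µM to 10 pM, at least three measurements each. IC50 taken from the means.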

[1] = molecular target: T2, Endothelin receptor type B (Homo sapiens, UniProt P24530); experiment: Displacement of [125I]ET1 from human ETB receptor expressed in CHO cells; type: cell-based; method in brief: as §1
T2 sequence (P24530 whole entry): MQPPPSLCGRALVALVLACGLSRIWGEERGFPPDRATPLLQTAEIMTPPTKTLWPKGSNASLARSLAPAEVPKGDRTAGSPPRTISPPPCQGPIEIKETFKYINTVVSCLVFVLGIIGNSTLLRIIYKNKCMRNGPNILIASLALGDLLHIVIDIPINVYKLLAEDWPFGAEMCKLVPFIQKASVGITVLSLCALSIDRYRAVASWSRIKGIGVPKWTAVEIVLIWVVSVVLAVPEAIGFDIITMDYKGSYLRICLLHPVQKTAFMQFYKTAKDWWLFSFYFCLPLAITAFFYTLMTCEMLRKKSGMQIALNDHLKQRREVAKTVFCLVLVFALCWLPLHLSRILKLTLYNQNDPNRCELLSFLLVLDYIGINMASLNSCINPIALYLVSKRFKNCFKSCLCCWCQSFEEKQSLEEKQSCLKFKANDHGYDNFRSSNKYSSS

PC-3 [2] = experiment: Inhibition of tumor growth in PC3 cells xenografted mouse at 0.25 mg/kg administered once weekly for 31 days; type: functional, organism-based; parameters: dose 0.25 mg/kg; conditions: Homo sapiens
Method in brief: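 PC-3 prostate cancer xenograft. Dosing at 0.25 mg/kg once weekly. Tumor volume tracked to day 31 against vehicle control. Significance by one-way ANOVA with Dunnett's multiple comparison test to vehicle.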

PC-3 [3] = experiment: Inhibition of tumor growth in human PC3 cells xenografted mouse at 2 mg/kg after 31 days; type: functional; conditions: PC-3, 744 h
Method in brief: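 PC-3 prostate cancer xenograft. Dosing at 2 mg/kg […]. Tumor volume growth inhibition read at day 31 against vehicle control. Significance by one-way ANOVA with Dunnett's test to vehicle.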

Row | SMILES | Ratio IC50 (Homo sapiens) | IC50 (Endothelin-1 receptor) | IC50 [1] | Activity (PC-3 [2]) | inhibition in vivo at 2 mg/kg (PC-3 [3])
1 | CC(=O)CC(=O)CCc1ccc(NC(=O)CCOCCOCCOCCOCCOc2ccc(CCC(=O)N(C)Cc3cc(-c4ncco4)ccc3-c3ccccc3S(=O)(=O)Nc3ccno3)cc2)cc1 | 228 | 21.6 nM | 4920 nM | – | –
2 | CC(=O)CC(=O)CCc1ccc(NC(=O)CCOCCOCCOCCOc2ccc(-c3ccccc3S(=O)(=O)Nc3ccno3)c(CN(C)C(=O)CC(C)(C)C)c2)cc1 | – | 44.9 nM | > 10000 nM | – | –
3 | CC(=O)CC(=O)CCc1ccc(NC(=O)CCOCCOCCOCCOCCOc2ccc(CC(=O)N(C)Cc3cc(-c4ncco4)ccc3-c3ccccc3S(=O)(=O)Nc3ccno3)cc2)cc1 | 420 | 4.6 nM | 1910 nM | – | –
4 | CC(=O)CC(=O)CCc1ccc(NC(=O)CCOCCOCCOCCOCCOCCOCCOCCC(=O)N(C)Cc2cc(-c3ncco3)ccc2-c2ccccc2S(=O)(=O)Nc2ccno2)cc1 | 564 | 8 nM | 4690 nM | – | –
5 | CC(=O)CC(=O)CCc1ccc(NC(=O)CCOCCOCCOCCOCCOCCOCCOCCOCCOCCOCCOCCNC(=O)CCCC(=O)N(C)Cc2cc(-c3ncco3)ccc2-c2ccccc2S(=O)(=O)Nc2ccno2)cc1 | 564 | 7.7 nM | 4510 nM | – | –
6 | CC(=O)CC(=O)CCc1ccc(NC(=O)CCOCCOCCOCCOCC(=O)N(C)Cc2cc(-c3ncco3)ccc2-c2ccccc2S(=O)(=O)Nc2ccno2)cc1 | 1120 | 1.6 nM | 1110 nM | inactive | –
7 | CN(Cc1cc(-c2ncco2)ccc1-c1ccccc1S(=O)(=O)Nc1ccno1)C(=O)CC(C)(C)C | 8980 | 1 nM | 6000 nM | – | 50%
